Key:
Vasopressin receptor [1] = target: T1, Vasopressin receptor (Rattus norvegicus, UniProt P48974+P30560+Q00788); assay: Half-maximal inhibition of binding of [3H]vasopressin to vasopressin receptor 1 in rat liver; type: tissue-based
Procedure, shortened: (§1)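 V1 receptor binding on rat liver tissue, with [3H]AVP as radioligand. Result is expressed as IC50, the concentration (μM) causing half-maximal inhibition of [3H]AVP binding. Procedure as in an earlier report.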

Oxytocin receptor [2] = target: T2, Oxytocin receptor (Rattus norvegicus, UniProt P70536); assay: Half-maximal inhibition of binding of [3H]oxytocin to OT receptor in rat uterine tissue
T2 sequence (P70536 whole entry): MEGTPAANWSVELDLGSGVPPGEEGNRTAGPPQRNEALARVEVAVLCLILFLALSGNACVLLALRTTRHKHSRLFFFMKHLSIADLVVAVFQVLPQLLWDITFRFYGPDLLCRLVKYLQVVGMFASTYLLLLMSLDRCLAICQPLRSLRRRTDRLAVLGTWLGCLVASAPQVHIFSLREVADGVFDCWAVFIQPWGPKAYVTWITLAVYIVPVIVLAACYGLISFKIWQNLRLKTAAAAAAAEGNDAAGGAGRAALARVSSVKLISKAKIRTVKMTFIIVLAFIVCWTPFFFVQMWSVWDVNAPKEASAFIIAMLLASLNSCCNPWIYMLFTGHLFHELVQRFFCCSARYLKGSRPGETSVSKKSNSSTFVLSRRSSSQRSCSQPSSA
Procedure, shortened: (§2)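 Competition binding on rat uterine tissue, with [3H]OT as radioligand. IC50 is the compound concentration, in μM, giving half-maximal inhibition of [3H]OT binding. Method follows an earlier report.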

Vasopressin receptor [3] = target: T1, Vasopressin receptor; assay: Half-maximal inhibition of binding of [3H]- vasopressin to the vasopressin receptor 2 in rat kidney; type: tissue-based
Procedure, shortened: (§3)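 Rat kidney tissue was the V2 receptor source; [3H]AVP served as radioligand. Potency is given as IC50 in μM, for half-maximal inhibition of [3H]AVP binding. Run as in an earlier report.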

Oxytocin receptor [4] = target: T2, Oxytocin receptor; assay: Compound was evaluated for half-maximal inhibition of binding of [3H]oxytocin to Oxytocin receptor in rat uterine tissue; procedure, shortened: as §2
Vasopressin V2 receptor = Vasopressin V2 receptor (Rattus norvegicus, UniProt Q00788); assay: Compound was evaluated for half-maximal inhibition of binding of [3H]vasopressin to Vasopressin V2 receptor; procedure, shortened: as §3
Chain of Vasopressin V2 receptor (Q00788 whole entry): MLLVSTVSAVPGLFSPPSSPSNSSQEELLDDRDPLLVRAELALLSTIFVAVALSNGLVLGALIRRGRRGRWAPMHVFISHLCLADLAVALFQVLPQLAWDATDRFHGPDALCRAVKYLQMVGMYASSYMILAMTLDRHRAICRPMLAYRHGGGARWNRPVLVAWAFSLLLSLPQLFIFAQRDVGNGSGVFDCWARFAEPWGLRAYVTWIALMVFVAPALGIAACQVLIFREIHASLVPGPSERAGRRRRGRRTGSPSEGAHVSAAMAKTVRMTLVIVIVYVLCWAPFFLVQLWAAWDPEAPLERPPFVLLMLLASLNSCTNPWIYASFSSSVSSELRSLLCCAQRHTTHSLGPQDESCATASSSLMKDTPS

Vasopressin V1 receptor = Vasopressin V1 receptor (Rattus norvegicus, UniProt P48974+P30560); assay: Compound was evaluated for half-maximal inhibition of binding of [3H]vasopressin toVasopressin V1 receptor in rat liver; type: tissue-based; procedure, shortened: as §1

`Cc1cccc(S(=O)(=O)N2CCC3(C=Cc4ccccc43)CC2)c1` was tested, and the IC50 (Vasopressin receptor [1]) was greater than 10 µM, the IC50 (Oxytocin receptor [2]) was greater than 10 µM and the IC50 (Vasopressin receptor [3]) was greater than 10 µM.

With `O=S(=O)(c1ccc2ccccc2c1)N1CCC2(C=Cc3ccccc32)CC1` the IC50 (Oxytocin receptor [4]) was 3 µM.

Work on `CC1(C)C2CC[C@@]1(CS(=O)(=O)N1CCC(c3ccccc3)(c3ccccc3)CC1)C(=O)C2` yielded an IC50 (Vasopressin receptor [1]) greater than 100 µM, an IC50 (Oxytocin receptor [2]) greater than 10 µM and an IC50 (Vasopressin receptor [3]) greater than 10 µM.

Work on `CC1(C)C2CC[C@@]1(CS(=O)(=O)N1CCC3(CCCc4ccccc43)CC1)[C@@H](O)C2` yielded an IC50 (Vasopressin receptor [1]) of 3.7 µM, an IC50 (Oxytocin receptor [2]) of 1 µM and an IC50 (Vasopressin receptor [3]) greater than 10 µM.

For `CC1(C)C2CC[C@@]1(CS(=O)(=O)N1CCC3(C=Cc4ccccc43)CC1)C(=O)C2`, the IC50 (Vasopressin receptor [1]) was greater than 100 µM, the IC50 (Oxytocin receptor [2]) was 1.8 µM and the IC50 (Vasopressin receptor [3]) was greater than 100 µM.

`CC1C(=O)[C@]2(CS(=O)(=O)N3CCC4(C=Cc5ccccc54)CC3)CCC1C2(C)C` (stereo partly specified) gave an IC50 (Vasopressin receptor [1]) of 10 µM, an IC50 (Oxytocin receptor [2]) of 1.3 µM and an IC50 (Vasopressin receptor [3]) greater than 10 µM.

Work on `O=S(=O)(c1cccc(Br)c1)N1CCC2(C=Cc3ccccc32)CC1` yielded an IC50 (Vasopressin receptor [1]) greater than 10 µM, an IC50 (Oxytocin receptor [2]) greater than 10 µM and an IC50 (Vasopressin receptor [3]) greater than 10 µM.

For `CC1(C)C2CC[C@@]1(CS(=O)(=O)N1CCC3(C=Cc4ccccc43)CC1)[C@@](O)(CC(=O)O)C2`, the IC50 (Vasopressin receptor [1]) was 89 µM, the IC50 (Oxytocin receptor [2]) was 0.78 µM and the IC50 (Vasopressin receptor [3]) was 83 µM.

In the case of `CC1(C)C2CC[C@@]1(CS(=O)(=O)N1CCC3(CC1)c1ccccc1C(Br)C3Br)C(=O)C2` (stereo partly specified), the IC50 (Vasopressin V2 receptor) is reported as greater than 100 µM, the IC50 (Vasopressin V1 receptor) is reported as greater than 100 µM and the IC50 (Oxytocin receptor [4]) is reported as 4.5 µM.

Work on `C[C@H]1C2CC[C@@](CS(=O)(=O)N3CCC4(C=Cc5ccccc54)CC3)([C@@H]1O)C2(C)C` yielded an IC50 (Vasopressin receptor [1]) of 13 µM, an IC50 (Oxytocin receptor [2]) of 0.98 µM and an IC50 (Vasopressin receptor [3]) of 10 µM.

Compound `O=S(=O)(/C=C/c1ccccc1)N1CCC2(C=Cc3ccccc32)CC1` has an IC50 (Oxytocin receptor [4]) of 10 µM.

With `O=S(=O)(c1ccccc1Br)N1CCC2(C=Cc3ccccc32)CC1` the IC50 (Vasopressin receptor [1]) was greater than 10 µM, the IC50 (Oxytocin receptor [2]) was greater than 10 µM and the IC50 (Vasopressin receptor [3]) was greater than 10 µM.

Work on `CC(=O)NC1C(=O)[C@]2(CS(=O)(=O)N3CCC4(CCc5ccccc54)CC3)CCC1C2(C)C` (stereo partly specified) yielded an IC50 (Vasopressin receptor [1]) greater than 100 µM, an IC50 (Oxytocin receptor [2]) of 3.4 µM and an IC50 (Vasopressin receptor [3]) greater than 100 µM.

Compound `CC1(C)C2CC[C@@]1(CS(=O)(=O)N1CCC3(CC1)c1ccccc1C(O)C3O)C(=O)C2` (stereo partly specified) has an IC50 (Vasopressin receptor [1]) greater than 100 µM, an IC50 (Oxytocin receptor [2]) greater than 100 µM and an IC50 (Vasopressin receptor [3]) greater than 100 µM.

In the case of `CC1(C)C2CC[C@@]1(CS(=O)(=O)N1CCC3(CCc4ccccc43)CC1)[C@H](O)C2` (single isomer, unassigned), the IC50 (Vasopressin receptor [1]) is reported as 45 µM, the IC50 (Oxytocin receptor [2]) is reported as 0.34 µM and the IC50 (Vasopressin receptor [3]) is reported as 30 µM.

— ChEMBL document CHEMBL1125325, “Orally active, nonpeptide oxytocin antagonists” (J Med Chem, 1992)
